ChEMBL document CHEMBL3616436, “Synthesis, cytotoxicity and antimicrobial activity of thiourea derivatives incorporating 3-(trifluoromethyl)phenyl moiety” (Eur J Med Chem, 2015)
Values after ≈ are worked out from the molar mass of the structure shown. Active and inactive are the calls of the source. The rule behind the calls is not given here.

Legend:
[1] = system: Pseudomonas aeruginosa; test: Antimicrobial activity against Pseudomonas aeruginosa NCTC 6749 after 18 hrs by twofold serial microdilution method; type: functional, organism-based
[2] = system: Vesicular stomatitis virus; test: Antiviral activity against Vesicular stomatitis virus ATCC VR 1540 infected in African green monkey Vero 76 cells assessed as reduction of virus-plaque formation after 2 days by crystal violet staining; type: functional, organism-based; details: ATCC VR 1540, Vero, 48 h
[3] = system: Vaccinia virus; test: Antiviral activity against Human Vaccinia virus ATCC VR-1549 infected in African green monkey Vero 76 cells assessed as reduction of virus-plaque formation after 3 days by crystal violet staining; type: functional, organism-based; details: Orthopoxvirus vaccinia, ATCC VR-1549, Vero, 72 h
[4] = system: Candida albicans; test: Antimicrobial activity against Candida albicans ATCC 90028 after 24 hrs by twofold serial microdilution method; type: functional, organism-based
[5] = system: Yellow fever virus; test: Antiviral activity against Yellow fever virus 17D infected in BHK cells assessed as protection against virus-induced cytopathogenicity after 3 to 4 days by MTT assay; type: functional, cell-based
[6] = Cytotoxicity against African green monkey Vero 76 cells assessed as cell viability after 48 to 96 hrs by crystal violet staining; type: cell-based; details: chlorocebus sabaeus
[7] = system: Escherichia coli; test: Antimicrobial activity against Escherichia coli NCTC 8196 after 18 hrs by twofold serial microdilution method; type: functional, organism-based
[8] = system: Human immunodeficiency virus 1; test: Antiviral activity against HIV1 3B infected in human MT4 cells assessed as protection against virus-induced cytopathogenicity by MTT assay; type: functional, organism-based; details: Human immunodeficiency virus 1, 3B
[9] = system: Mammalian orthoreovirus 1; test: Antiviral activity against Reovirus type-1 ATCC VR-214 infected in BHK cells assessed as protection against virus-induced cytopathogenicity after 3 to 4 days by MTT assay; type: functional, cell-based; details: Mammalian orthoreovirus 1, ATCC VR-214, BHK
Outline: (§1)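 Cells seeded in 96-well plates (BHK 5x10^4, MDBK 3x10^4 cells/well), grown overnight to confluence, infected at m.o.i. 0.01 (BHK for Reo-1, MDBK for BVDV); serial compound dilutions in maintenance medium with 0.5% inactivated FBS added after 1 h; viability by MTT after 3–4 days at 37°C; EC50 for 50% protection by linear regression.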

[10] = Antiviral activity against Bovine viral diarrhea virus 1-NADL ATCC VR-534 infected in MDBK cells assessed as protection against virus-induced cytopathogenicity after 3 to 4 days by MTT assay; type: functional, cell-based; details: Bovine viral diarrhea virus isolates and strains, ATCC VR-534, MDBK; outline: as §1
[11] = system: Coxsackievirus B5; test: Antiviral activity against Human coxsackievirus B5 ATCC VR-29 infected in African green monkey Vero 76 cells assessed as reduction of virus-plaque formation after 3 days by crystal violet staining; type: functional, organism-based; details: Enterovirus B, ATCC VR-29, Vero, 72 h
Outline: (§2)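 Plaque reduction: Vero-76 at 2x10^5 cells/well grown to confluent monolayers, infected 2 h at 50–100 PFU/well; after removing unadsorbed virus, overlay of D-MEM, 1% inactivated FBS, 0.75% methylcellulose with or without serial compound dilutions; 3 days at 37°C, fixed and stained with crystal violet in 50% ethanol, plaques counted; EC50 by linear regression.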

[12] = Cytotoxicity against BHK cells assessed as cell viability after 48 to 96 hrs by MTT assay; type: cell-based, Mesocricetus auratus; details: hamster
[13] = system: Candida albicans; test: Antimicrobial activity against Candida albicans ATCC 10231 after 24 hrs by twofold serial microdilution method; type: functional, organism-based
[14] = system: Poliovirus 1; test: Antiviral activity against Poliovirus type 1 ATCC VR-1562 infected in African green monkey Vero 76 cells assessed as reduction of virus-plaque formation after 2 days by crystal violet staining; type: functional, organism-based; details: Enterovirus C, ATCC VR-1562, Vero, 48 h
[15] = system: Pseudomonas aeruginosa; test: Antimicrobial activity against Pseudomonas aeruginosa ATCC 27863 after 18 hrs by twofold serial microdilution method; type: functional, organism-based
[16] = system: Candida parapsilosis; test: Antimicrobial activity against Candida parapsilosis ATCC 22019 after 24 hrs by twofold serial microdilution method; type: functional, organism-based
[17] = Cytotoxicity against bovine MDBK cells assessed as cell viability after 48 to 96 hrs by MTT assay; type: cell-based, Bos taurus; details: cattle
[18] = system: Escherichia coli; test: Antimicrobial activity against Escherichia coli ATCC 25922 after 18 hrs by twofold serial microdilution method; type: functional, organism-based
[19] = system: Escherichia coli; test: Antimicrobial activity against Escherichia coli ATCC 10538 after 18 hrs by twofold serial microdilution method; type: functional, organism-based
[20] = system: Pseudomonas aeruginosa; test: Antimicrobial activity against Pseudomonas aeruginosa ATCC 15442 after 18 hrs by twofold serial microdilution method; type: functional, organism-based
[21] = Cytotoxicity against human MT4 cells; type: cell-based
[22] = system: Human alphaherpesvirus 1; test: Antiviral activity against Human herpesvirus 1 KOS ATCC VR-1493 infected in African green monkey Vero 76 cells assessed as reduction of virus-plaque formation after 3 days by crystal violet staining; type: functional, organism-based; details: Human alphaherpesvirus 1, KOS ATCC VR1493, Vero, 72 h; outline: as §2
[23] = system: Bordetella bronchiseptica; test: Antimicrobial activity against Bordetella bronchiseptica ATCC 4617 after 18 hrs by twofold serial microdilution method; type: functional, organism-based
[24] = system: Staphylococcus aureus; test: Antimicrobial activity against Staphylococcus aureus ATCC 25923 after 18 hrs by twofold serial microdilution method; type: functional; details: ATCC 25923, 18 h
[25] = system: Mycobacterium tuberculosis; test: Antimycobacterial activity against drug-sensitive Mycobacterium tuberculosis Spec. 192; type: functional
Outline: (§3)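 Classical test-tube successive-dilution method in Youmans' modification of Proskauer and Beck liquid medium with 10% bovine serum. Inoculum came from 14-day cultures. DMSO stock was 10 mg/mL, diluted geometrically in medium. Tubes were incubated at 37 °C. Concentrations tested were 3.1, 6.2, 12.5, 25, 50 and 100 µg/ml. MIC is the minimum concentration inhibiting growth relative to compound-free tubes.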

[26] = system: Bacillus cereus; test: Antimicrobial activity against Bacillus cereus ATCC 11778 at 400 ug after 18 hrs by disc-diffusion method; type: functional; details: ATCC 11778, 18 h, read-out: IZ
Outline: (§4)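 Disc diffusion on Mueller-Hinton II agar per CLSI; 9 mm paper discs loaded with 400 µg compound from DMSO solution, dried, placed on agar; growth inhibition zone diameter read after 18 h at 35°C.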

[27] = system: Staphylococcus aureus; test: Antimicrobial activity against Staphylococcus aureus ATCC 6538 after 18 hrs by twofold serial microdilution method; type: functional; details: ATCC 6538, 18 h
[28] = system: Staphylococcus aureus; test: Antimicrobial activity against Staphylococcus aureus ATCC 25923 at 400 ug after 18 hrs by disc-diffusion method; type: functional; details: ATCC 25923, 18 h, read-out: IZ; outline: as §4
[29] = system: Mycobacterium tuberculosis; test: Antimycobacterial activity against Mycobacterium tuberculosis H37Rv ATCC 25618; type: functional; outline: as §3
[30] = system: Staphylococcus aureus; test: Antimicrobial activity against Staphylococcus aureus ATCC 29213 after 18 hrs by twofold serial microdilution method; type: functional; details: ATCC 29213, 18 h
[31] = system: Staphylococcus epidermidis; test: Antimicrobial activity against Staphylococcus epidermidis ATCC 12228 after 18 hrs by twofold serial microdilution method; type: functional; details: ATCC 12228, 18 h
[32] = system: Micrococcus luteus; test: Antimicrobial activity against Micrococcus luteus ATCC 9341 at 400 ug after 18 hrs by disc-diffusion method; type: functional; details: ATCC 9341, 18 h, read-out: IZ; outline: as §4
[33] = system: Staphylococcus epidermidis; test: Antimicrobial activity against Staphylococcus epidermidis ATCC 35984 after 18 hrs by twofold serial microdilution method; type: functional; details: ATCC 35984, 18 h
[34] = system: Proteus vulgaris; test: Antimicrobial activity against Proteus vulgaris NCTC 4635 at 400 ug after 18 hrs by disc-diffusion method; type: functional; details: NCTC 4635, 18 h, read-out: IZ; outline: as §4
[35] = system: Micrococcus luteus; test: Antimicrobial activity against Micrococcus luteus ATCC 10240 at 400 ug after 18 hrs by disc-diffusion method; type: functional; details: ATCC 10240, 18 h, read-out: IZ; outline: as §4
[36] = system: Staphylococcus epidermidis; test: Antimicrobial activity against Staphylococcus epidermidis ATCC 12228 at 400 ug after 18 hrs by disc-diffusion method; type: functional; details: ATCC 12228, 18 h, read-out: IZ; outline: as §4
[37] = system: Enterococcus hirae; test: Antimicrobial activity against Enterococcus hirae ATCC 10541 at 400 ug after 18 hrs by disc-diffusion method; type: functional; details: ATCC 10541, 18 h, read-out: IZ; outline: as §4
[38] = system: Staphylococcus aureus; test: Antimicrobial activity against Staphylococcus aureus NCTC 4163 after 18 hrs by twofold serial microdilution method; type: functional; details: NCTC 4163, 18 h
[39] = system: Staphylococcus aureus; test: Antimicrobial activity against Staphylococcus aureus ATCC 6538 at 400 ug after 18 hrs by disc-diffusion method; type: functional; details: ATCC 6538, 18 h, read-out: IZ; outline: as §4
[40] = system: Bacillus subtilis; test: Antimicrobial activity against Bacillus subtilis ATCC 6633 at 400 ug after 18 hrs by disc-diffusion method; type: functional; details: ATCC 6633, 18 h, read-out: IZ; outline: as §4
[41] = system: Staphylococcus aureus; test: Antimicrobial activity against Staphylococcus aureus ATCC 29213 at 400 ug after 18 hrs by disc-diffusion method; type: functional; details: ATCC 29213, 18 h, read-out: IZ; outline: as §4
[42] = system: Staphylococcus epidermidis; test: Antimicrobial activity against Staphylococcus epidermidis ATCC 35984 at 400 ug after 18 hrs by disc-diffusion method; type: functional; details: ATCC 35984, 18 h, read-out: IZ; outline: as §4
[43] = system: Staphylococcus aureus; test: Antimicrobial activity against Staphylococcus aureus NCTC 4163 at 400 ug after 18 hrs by disc-diffusion method; type: functional; details: NCTC 4163, 18 h, read-out: IZ; outline: as §4
[44] = system: Enterococcus faecalis; test: Antimicrobial activity against Enterococcus faecalis ATCC 29212 at 400 ug after 18 hrs by disc-diffusion method; type: functional; details: ATCC 29212, 18 h, read-out: IZ; outline: as §4

Compound: CC(=O)NC(=S)Nc1cccc(C(F)(F)F)c1
- Activity [1]: inactive
- EC50 [2]: > 100 µM
- EC50 [3]: > 100 µM
- Activity [4]: inactive
- EC50 [5]: > 100 µM
- CC50 [6]: > 100 µM
- Activity [7]: inactive
- EC50 [8]: > 100 µM
- EC50 [9]: > 100 µM
- EC50 [10]: > 100 µM
- EC50 [11]: > 100 µM
- CC50 [12]: > 100 µM
- Activity [13]: inactive
- EC50 [14]: > 100 µM
- Activity [15]: inactive
- Activity [16]: inactive
- CC50 [17]: > 100 µM
- Activity [18]: inactive
- Activity [19]: inactive
- Activity [20]: inactive
- CC50 [21]: > 100 µM
- EC50 [22]: > 100 µM
- Activity [23]: inactive

Compound: FC(F)(F)c1cccc(NC(=S)Nc2ccccc2Br)c1
- Activity [1]: inactive
- EC50 [2]: > 50 µM
- EC50 [3]: > 50 µM
- Activity [4]: inactive
- EC50 [5]: > 59 µM
- CC50 [6]: 50 µM
- Activity [7]: inactive
- EC50 [8]: > 36 µM
- EC50 [9]: > 59 µM
- EC50 [10]: > 100 µM
- EC50 [11]: > 50 µM
- CC50 [12]: 59 µM
- Activity [13]: inactive
- EC50 [14]: > 50 µM
- Activity [15]: inactive
- Activity [16]: inactive
- CC50 [17]: > 100 µM
- Activity [18]: inactive
- Activity [19]: inactive
- Activity [20]: inactive
- CC50 [21]: 36 µM
- EC50 [22]: > 50 µM
- Activity [23]: inactive

Compound: Fc1ccc(NC(=S)Nc2cccc(C(F)(F)F)c2)cc1
- MIC [24]: 8 µg/mL (≈ 25.5 µM)
- MIC [25]: 25 µg/mL (≈ 79.5 µM)
- EC50 [2]: > 40 µM
- zone of inhibition at 400 µg/disc [26]: 23 mm
- MIC [27]: 16 µg/mL (≈ 50.9 µM)
- EC50 [3]: > 40 µM
- EC50 [5]: > 26 µM
- zone of inhibition at 400 µg/disc [28]: 23 mm
- MIC [29]: 25 µg/mL (≈ 79.5 µM)
- MIC [30]: 16 µg/mL (≈ 50.9 µM)
- CC50 [6]: 40 µM
- MIC [31]: 16 µg/mL (≈ 50.9 µM)
- EC50 [8]: > 31 µM
- EC50 [9]: > 26 µM
- zone of inhibition at 400 µg/disc [32]: 28 mm
- EC50 [10]: > 41 µM
- EC50 [11]: > 40 µM
- CC50 [12]: 26 µM
- MIC [33]: 16 µg/mL (≈ 50.9 µM)
- zone of inhibition at 400 µg/disc [34]: 14 mm
- EC50 [14]: > 40 µM
- zone of inhibition at 400 µg/disc [35]: 28 mm
- zone of inhibition at 400 µg/disc [36]: 26 mm
- CC50 [17]: 41 µM
- zone of inhibition at 400 µg/disc [37]: 30 mm
- MIC [38]: 8 µg/mL (≈ 25.5 µM)
- zone of inhibition at 400 µg/disc [39]: 25 mm
- zone of inhibition at 400 µg/disc [40]: 25 mm
- CC50 [21]: 31 µM
- zone of inhibition at 400 µg/disc [41]: 25 mm
- zone of inhibition at 400 µg/disc [42]: 25 mm
- EC50 [22]: > 40 µM
- zone of inhibition at 400 µg/disc [43]: 27 mm
- zone of inhibition at 400 µg/disc [44]: 20 mm
